Assay results from different studies.
Protocols differ between the studies behind these lines.
Target: Membrane-associated tyrosine- and threonine-specific cdc2-inhibitory kinase (PKMYT1, Homo sapiens, UniProt Q99640)
Sequence (Q99640 1-499, as in one of the studies): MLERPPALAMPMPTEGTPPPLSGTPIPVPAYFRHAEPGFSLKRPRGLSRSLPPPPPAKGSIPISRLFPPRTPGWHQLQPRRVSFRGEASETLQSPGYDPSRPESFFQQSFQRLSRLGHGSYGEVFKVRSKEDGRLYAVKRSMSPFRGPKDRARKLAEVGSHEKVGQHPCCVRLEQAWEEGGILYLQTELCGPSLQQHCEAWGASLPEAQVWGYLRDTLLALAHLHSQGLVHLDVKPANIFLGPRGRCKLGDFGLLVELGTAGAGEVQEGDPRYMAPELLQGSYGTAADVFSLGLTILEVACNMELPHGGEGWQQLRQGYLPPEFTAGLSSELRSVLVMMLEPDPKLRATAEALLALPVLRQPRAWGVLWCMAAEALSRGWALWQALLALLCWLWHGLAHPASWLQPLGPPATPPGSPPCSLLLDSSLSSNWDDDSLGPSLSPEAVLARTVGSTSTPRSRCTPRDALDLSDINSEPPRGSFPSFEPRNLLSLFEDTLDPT

SMILES | test | setting | remaining binding [%]
CN(C)c1nccc(-c2cnc3ncccn23)n1 | binding | 1 µM | 88
O=C(NCCCN1CCOCC1)c1ccc(Nc2nccc(-c3cc4ccccc4s3)n2)cc1 | binding, competition with immobilised ligand | 1 µM | 84
N[C@H]1CCN(c2nccc(-c3cnn4ncccc34)n2)C1 | binding | 1 µM | 91
COc1ncc2cc3ccccc3nc2c1C#N | cell-free assay, competition with immobilised ligand | 5 µM | 100
O=C(c1ccc(Nc2nccc(-c3cc4ccccc4s3)n2)cc1)N1CCC(N2CCCC2)CC1 | binding, competition with immobilised ligand | 1 µM | 70
COc1cc(-c2cn(C3CCc4ccccc4N(CC(F)(F)F)C3=O)nn2)ccc1-n1ccc(C)n1 (centres unmarked) | cell-free assay, competition with immobilised ligand | 1 µM | 100
COc1ccnn2ncc(-c3ccnc(N(C)C)n3)c12 | binding | 1 µM | 100
CS(=O)(=O)N1CCCC(NC(=O)[C@H](CCC2CCCCC2)NC(=O)c2ccc(CNC(=O)c3cnc4ccccn34)cc2)C1 (some centres unmarked) | cell-free assay, competition with immobilised ligand | 0.1 µM | 100
Nc1ncc2c(n1)-c1c([nH]c3ccc(C#CC4CC4)cc13)CCCC2 | binding, competition with immobilised ligand | 1 µM | 98
O=C(NCC1CCOCC1)c1n[nH]cc1NC(=O)c1c(F)cccc1F | binding, competition with immobilised ligand | 1 µM | 72
CCOC(=O)c1cc2cc(-c3cc(C(=O)NCc4ccc(C(=O)O)cc4)nn3C)ccc2[nH]1 | cell-free assay, competition with immobilised ligand | 0.1 µM | 100
O=C(NCCCN1CCOCC1)c1ccc(Nc2ncc(Cl)c(-c3ccc(Cl)s3)n2)cc1 | binding, competition with immobilised ligand | 1 µM | 100
COc1cnc(Nc2cccc(S(N)(=O)=O)c2)nc1N1CCN(c2ccccc2)C(=O)C1 | binding, competition with immobilised ligand | 1 µM | 86
CN(C)c1ncc(F)c(-c2cnn3ncccc23)n1 | binding | 1 µM | 97
O=C(Nc1ccc(Oc2ccc(F)cc2)cc1)N1CCc2ncccc2[C@H]1c1ccc(F)cc1 | cell-free assay, competition with immobilised ligand | 1 µM | 63
Cc1cnn2ncc(-c3ccnc(N(C)C)n3)c2c1 | binding | 1 µM | 100
COc1cc(-c2cn(C3CCc4c(F)cccc4N(CC(F)(F)F)C3=O)nn2)ccc1-n1cnc(C)c1 (centres unmarked) | cell-free assay, competition with immobilised ligand | 1 µM | 100
C[C@H]1CCN(c2nccc(-c3cnn4ncccc34)n2)C1 | binding | 1 µM | 100
O=C(Nc1cccnn1)N1CC(C/C=C/c2cncc(Oc3ccc(C(F)(F)F)cn3)n2)C1 | cell-free assay, competition with immobilised ligand | 1 µM | 100
c1cncc(-c2cccc(Nc3nccc(NC4CCCCC4)n3)c2)c1 | binding, competition with immobilised ligand | 10 µM | 96
